Measured values from different studies.
Lines come from different studies, so protocols differ.
Action: inhibitor
rep papain-like protease: Replicase polyprotein 1ab, papain-like protease (rep, Severe acute respiratory syndrome coronavirus 2, UniProt P0DTD1)
rep main protease: Replicase polyprotein 1ab, main protease (rep, Severe acute respiratory syndrome coronavirus 2, UniProt P0DTD1)

Structure (SMILES) | target | assay | system | conditions | inhibition
Cc1ccc2nc(Cl)c(/C=N/NC(=O)c3ccncc3)cc2c1 | rep papain-like protease | enzyme activity |  | 100 µM | 38.4%
COc1ccc(OC)c2c1C(=O)C=CC2=O | rep main protease | enzyme activity |  | 1 µM | 75.1%
O=C(/C=C/c1ccc(O)c(O)c1)O[C@@H]1C[C@](O)(C(=O)O)C[C@@H](O)[C@H]1O | rep papain-like protease | enzyme activity |  | 50 µM | 12.5%
Oc1ccc(/C=C/c2cc(O)cc(O)c2)cc1 | rep main protease | enzyme activity, FRET |  | 10 µM, 10 min | > 50%
CCOC(=O)C(Cc1c[nH]c2ccccc12)NC(=O)CCC(=O)Nc1ccc(S(N)(=O)=O)cc1 (stereo not drawn) | rep main protease | enzyme activity |  | 100 µg/mL | 0%
Cc1cc(OCc2ccccc2)c2c(c1)C(=O)C=CC2=O | rep main protease | enzyme activity |  | 0.1 µM | 28.1%
NC(=O)CSc1nnc2c3ccccc3nc(-c3ccc(F)cc3)n12 | rep main protease | enzyme activity |  | 20 µM | 20.1%
CC1(C)C=Cc2c(ccc3c2OC[C@@H](c2ccc(O)cc2O)C3)O1 | rep main protease | enzyme activity |  | 8 µM | 17.4%
O=C(Oc1cncc(Cl)c1)c1ccc2[nH]c3c(c2c1)CCCC3 | rep main protease | enzyme activity, fluorescence |  | 10 µM, pH 7.2 | 100%
O=[N+]([O-])c1cccc(-c2nc(O)c3ccccc3n2)c1 | rep main protease | enzyme activity |  | 20 µM | 22.3%
O=C(O)c1cc(O)c2c(c1)C([C@@H]1c3cc(C(=O)O)cc(O)c3C(=O)c3c(O[C@H]4O[C@H](CO)[C@@H](O)[C@H](O)[C@H]4O)cccc31)c1cccc(O[C@H]3O[C@H](CO)[C@@H](O)[C@H](O)[C@H]3O)c1C2=O (stereo partly drawn) | rep main protease | enzyme activity |  | 20 µM | 103%
CCOC(=O)COc1cc(C)cc2c1C(=O)C=CC2=O | rep main protease | enzyme activity |  | 10 µM | 97.5%
Oc1cc2c(cc1O)[C@H]1c3ccccc3CN[C@@H]1CC2 (racemic) | rep main protease | enzyme activity |  | 20 µM | -15.1%
CCc1ccc(NC(=O)c2cc3c(=O)n4ccccc4nc3n2C)cc1 | rep main protease | enzyme activity |  | 100 µM | 49%
O=C(NCc1cccnc1)Nc1csc([N+](=O)[O-])c1 | rep main protease | enzyme activity |  | 20 µM | 4.45%
O=C(O)c1cc(O)c2c(c1)C(=O)c1cccc(O)c1C2=O | rep main protease | enzyme activity |  | 10 µM | 7.8%
CC(=O)Nc1ccc(C2NN=C(c3ccc(C(F)(F)F)cn3)N2)cc1 (stereo not drawn) | rep main protease | enzyme activity |  | 20 µM | 4.63%
O=C(O)/C=C/c1ccc(O)c(O)c1 | rep main protease | enzyme activity, FRET |  | 10 µM, 10 min | < 25%
Cc1cccn2c(=O)c3cc(C(=O)Nc4ccc(N(C)C)cc4)n(C)c3nc12 | rep main protease | enzyme activity |  | 10 µM | 8.7%
O=C(NC[C@H](NC(=O)c1cncc2sccc12)c1ccc2ccccc2c1)c1cocn1 | rep main protease | enzyme activity |  | 5 µM | 19.1%
CN1CCc2cccc3c2[C@H]1Cc1ccc(O)c(O)c1-3 | rep main protease | enzyme activity |  | 20 µM | -23%
COc1cc(C[C@@H](C)[C@@H](C)Cc2ccc(O)c(OC)c2)ccc1O | rep main protease | enzyme activity, FRET |  | 8 µM | 45%
COc1ccc2nc(Cl)c(/C=N/c3ccc(-c4nc5ccccc5[nH]4)cc3)cc2c1 | rep papain-like protease | enzyme activity |  | 100 µM | 13.5%
COc1cc(/C=C/C(=O)CC(=O)/C=C/c2ccc(O)c(OC)c2)ccc1O | rep main protease | enzyme activity, FRET |  | 10 µM, 10 min | > 50%
O=C(NCc1ccccn1)Nc1csc2ccccc12 | rep main protease | enzyme activity |  | 20 µM | -3.23%
O=C(O)[C@H]1O[C@@H](Oc2cc3oc(-c4ccc(O)cc4)cc(=O)c3c(O)c2O)[C@H](O)[C@@H](O)[C@@H]1O | rep main protease | enzyme activity |  | 100 µM | 76.8%

Structure (SMILES) | target | assay | system | conditions | inhibition
CCc1cscc1C(=O)N1Cc2ccccc2C[C@H]1CNC(=O)c1cccc2[nH]ncc12 | rep main protease | enzyme activity |  | 5 µM | 10.8%
COc1cc(O)cc(/C=C/c2ccc(O)cc2)c1 | rep main protease | enzyme activity |  | 20 µM | 38.1%
COc1cc([C@H]2OC[C@H]3[C@@H]2CO[C@H]3c2ccc(OC)c(OC)c2)ccc1O | rep main protease | enzyme activity |  | 100 µM | 11.4%
CN(C)C(=O)COC(=O)Cc1ccc(OC(=O)c2ccc(NC(=N)N)cc2)cc1 | rep main protease | enzyme activity |  | 10 µM | 6%
CCC(CC)COC(=O)[C@H](C)N[P@](=O)(OC[C@H]1O[C@@](C#N)(c2ccc3c(N)ncnn23)[C@H](O)[C@@H]1O)Oc1ccccc1 | Replicase polyprotein 1ab, polymerase (rep, Severe acute respiratory syndrome coronavirus 2, UniProt P0DTD1) | enzyme activity in cells | HEK-293T | 10 µM | 87%
O=C(O)[C@H]1O[C@@H](Oc2cc3oc(-c4ccccc4)cc(=O)c3c(O)c2O)[C@H](O)[C@@H](O)[C@@H]1O | rep main protease | enzyme activity |  | 10 µM | 68.9%
CC(=O)Nc1ccc(-c2cnc(/N=C\c3cc4ccccc4nc3Cl)s2)cc1 | rep papain-like protease | enzyme activity |  | 10 µM | 39%
Cc1ccc(NC(=O)c2cc3c(=O)n4cccc(C)c4nc3n2C)cc1Cl | rep main protease | enzyme activity |  | 100 µM | 37%
CC[C@@H](C)[C@@H](NC(=O)[C@@H](CCC(=O)O)NC(=O)[C@H](NC(=O)[C@@H](CCC(N)=O)NC(=O)[C@H]1CCCN1C(=O)[C@@H](CCC(N)=O)NC(=O)[C@@H](Cc1c[nH]c2ccccc12)NC(C)=O)C(C)C)C(=O)N[C@H](CO)C(=O)N[C@H](CCC(N)=O)C(=O)N[C@H](CO)C(=O)N1CCC[C@@H]1C(=O)N[C@H](Cc1c[nH]c2ccccc12)C(=O)N[C@H](CO)C(=O)N[C@H](Cc1c[nH]cn1)C(=O)N1CCC[C@@H]1C(=O)N[C@H](CO)C(=O)N[C@H](CCCNC(=N)N)C(N)=O | rep main protease | enzyme activity, fluorescence |  | 140 µM | 100%
Cn1c(C(=O)Nc2ccc3c(c2)OCCO3)cc2c(=O)n3ccccc3nc21 | rep main protease | enzyme activity |  | 1 µM | 31%
Clc1nc2ccccc2cc1/C=N\c1ccc(Br)nc1 | rep papain-like protease | enzyme activity |  | 10 µM | 3.5%
CCN(CC)C(=S)SSC(=S)N(CC)CC | rep main protease | enzyme activity, fluorescence |  | 10 µM, pH 7.2 | 100%
O=c1c(O)c(-c2cc(O)c(O)c(O)c2)oc2cc(O)ccc12 | rep main protease | enzyme activity |  | 10 µM | 62.5%
CC1(C)CC(Nc2ccc(Nc3ccccc3)cc2)CC(C)(C)N1 | rep main protease | enzyme activity |  | 20 µM | 27.8%
Cc1ccc(NC2C=CS(=O)(=O)C2)cc1 (stereo not drawn) | rep main protease | enzyme activity |  | 20 µM | 2.03%
O=C(/C=C/c1ccc2ncccc2c1)N1CCC[C@@]2(CCN(C(=O)c3cc(=O)[nH]c(=O)[nH]3)C2)C1 | rep main protease | enzyme activity |  | 5 µM | 18%
COc1cc(C)cc2c1C(=O)C=CC2=O | rep main protease | enzyme activity |  | 1 µM | 75.6%
CN(C(=O)[C@H](Cc1ccccc1)NC(=O)[C@@H](NC(=O)OCc1ccccc1)C(C)(C)C)N(C#N)CCC(N)=O | rep main protease | enzyme activity, fluorescence |  | 50 µM, pH 7.2 | 100%
O=c1cc(-c2ccc(O)cc2)oc2cc(O)c(O)c(O)c12 | rep papain-like protease | enzyme activity |  | 50 µM | 65.7%
COCOc1cc(C)cc2c1C(=O)C=CC2=O | rep main protease | enzyme activity |  | 10 µM | 79.6%
Cc1cc(NC(=O)c2cc3c(=O)n4cccc(C)c4nc3n2C)ccc1Br | rep main protease | enzyme activity |  | 10 µM | 30%
CCC(=O)Oc1cccc2c1C(=O)C=CC2=O | rep main protease | enzyme activity |  | 10 µM | 102%
Cn1c(C(=O)Nc2ccc(Cl)cc2)cc2c(=O)n3ccccc3nc21 | rep main protease | enzyme activity |  | 100 µM | 33%
COc1cccc2c1C(=O)C(C(C)=O)=CC2=O | rep main protease | enzyme activity |  | 0.1 µM | 35.2%
COC(=O)C1=CO[C@@H](O[C@@H]2O[C@H](CO)[C@@H](O)[C@H](O)[C@H]2O)[C@@H]2[C@@H](C)[C@@H](O)C[C@H]12 | rep main protease | enzyme activity |  | 100 µM | 10.6%
